Assay results taken from ChEMBL document CHEMBL1126243, “A novel class of cardiotonic agents: synthesis and biological evaluation of 5-substituted 3,6-dihydrothiadiazin-2-ones with cyclic AMP phosphodiesterase inhibiting and myofibrillar calcium sensitizing properties” (J Med Chem, 1992).

Columns and labels:
[1] = system: cardiac myofibrillar ATPase (Canis familiaris); experiment: Change in calcium-induced activation of canine cardiac myofibrillar ATPase at 200 uM; settings: Canis lupus familiaris
[2] = target: Phosphodiesterase; PDE3 & PDE4; experiment: Inhibition of dog left ventricle sarcoplasmic reticulum bound low-Km c-AMP phosphodiesterase; format: protein assay, Canis lupus familiaris
Procedure, shortened: (§1)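 SR vesicles from dog left ventricle, isolated on a sucrose gradient after Ca2+ oxalate loading. Radiochemical assay at 30 °C with 1 µM [3H]cAMP, 12 mM Tris-HCl, 0.5 mM MgCl2, 137 mM NaCl and 20 mM glucose; products separated on Dowex after 5'-nucleotidase step. Less than 25% substrate hydrolysed. Triplicates at 10 concentrations (10^-9–10^-4 M), DMSO 1%. IC50 from Hill plot of mean curve over at least 3 preparations.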

[3] = system: cardiac myofibrillar ATPase (Canis familiaris); experiment: Shift induced by 30 uM of compound, of the [Ca2+] concentration required for half-maximal activation of the canine cardiac myofibrillar ATPase; settings: Canis lupus familiaris
[4] = system: Canis familiaris; experiment: Peak response for contractility was determined in conscious Dog at the dose of 30 ug/kg by peroral administration and measured as% changes of control; settings: route oral
[5] = system: cardiac myofibrillar ATPase (Canis familiaris); experiment: c[Ca2+] concentration required for half-maximal activation of the cardiac myofibrillar ATPase at 30 uM dose of the compound; settings: Canis lupus familiaris
[6] = system: cardiac myofibrillar ATPase (Canis familiaris); experiment: c[Ca2+] concentration required for half-maximal activation of the cardiac myofibrillar ATPase at 100 uM dose of the compound; settings: Canis lupus familiaris
[7] = system: Canis familiaris; experiment: Peak response for heart rate was determined in conscious Dog at the dose of 30 ug/kg by peroral administration and measured as% changes of control; settings: route oral
[8] = system: cardiac myofibrillar ATPase (Canis familiaris); experiment: Shift induced by 100 uM of compound, of the [Ca2+] concentration required for half-maximal activation of the canine cardiac myofibrillar ATPase; settings: Canis lupus familiaris
[9] = Inhibition of dog left ventricle sarcoplasmic reticulum bound low-Km cAMP phosphodiesterase; set-up: species or system Canis lupus familiaris
Procedure, shortened: as §1

[10] = system: cardiac myofibrillar ATPase (Canis familiaris); experiment: Shift induced by 200 uM of compound, of the [Ca2+] concentration required for half-maximal activation of the canine cardiac myofibrillar ATPase; settings: Canis lupus familiaris
[11] = system: cardiac myofibrillar ATPase (Canis familiaris); experiment: Shift induced by 10 uM of compound, of the [Ca2+] concentration required for half-maximal activation of the canine cardiac myofibrillar ATPase; settings: Canis lupus familiaris
[12] = system: cardiac myofibrillar ATPase (Canis familiaris); experiment: Shift induced by 1 uM of compound, of the [Ca2+] concentration required for half-maximal activation of the canine cardiac myofibrillar ATPase; settings: Canis lupus familiaris
[13] = system: cardiac myofibrillar ATPase (Canis familiaris); experiment: Shift induced by 3 uM of compound, of the [Ca2+] concentration required for half-maximal activation of the canine cardiac myofibrillar ATPase; settings: Canis lupus familiaris

| Structure (SMILES) | Delta pCa50 [1] | IC50 [2] [nM] | Delta pCa50 [3] | other results |
| --- | --- | --- | --- | --- |
| Cc1nc(O)c(N)cc1-c1ccccc1 | 0.1 | 18000 | – | – |
| CC1SC(=O)NN=C1c1ccc2c(c1)C1(CC1)C(=O)N2 (stereo not given) | – | 36 | 0.14 | – |
| CC1SC(=O)NN=C1c1ccc2c(c1)C(C)(C)C(=O)N2 (stereo not given) | 0.31 | 330 | – | Change [4]: 73%; Delta pCa50 [5]: 0.09; Delta pCa50 [6]: 0.24; Change [7]: 8% |
| CSC1(C)C(=O)Nc2ccc(C3=NNC(=O)CC3)cc21 (stereo not given) | 0.07 | – | – | – |
| CC1CC(=O)NN=C1c1ccc2c(c1)C(C)(C)C(=O)N2 (stereo not given) | – | 240 | – | Delta pCa50 [8]: -0.09 |
| CC1SC(=O)NN=C1c1ccc2c(c1)C(C)(C)OC(=O)N2 (stereo not given) | – | – | 0.15 | Change [4]: 67%; Change [7]: 13% |
| CC1(C)C(=O)Nc2ccc(C3=NNC(=O)SC3)cc21 | 0.16 | – | – | – |
| CC1[Se]C(=O)NN=C1c1ccc2c(c1)C(C)(C)C(=O)N2 (stereo not given) | – | 540 | – | Delta pCa50 [8]: 0.3 |
| CC1OC(=O)NN=C1c1ccc2c(c1)C(C)(C)C(=O)N2 (stereo not given) | – | 960 | – | Delta pCa50 [8]: 0.04 |
| CC1NC(=O)NN=C1c1ccc2c(c1)C(C)(C)C(=O)N2 (stereo not given) | – | 170 | – | Delta pCa50 [8]: -0.04 |
| CSC1C(=O)Nc2ccc(C3=NNC(=O)SC3)cc21 (stereo not given) | 0.28 | – | – | – |
| CC1SC(=O)NN=C1c1ccc2c(c1)C1(SCCS1)C(=O)N2 (stereo not given) | – | – | 0.57 | IC50 [9]: 350 nM |
| CC1SC(=O)NN=C1c1ccc2c(c1)C(C)(C)NC(=O)N2 (stereo not given) | – | – | 0.24 | Change [4]: 38%; Change [7]: 9% |
| Cc1c(C2=NNC(=O)SC2C)ccc2c1C(C)(C)C(=O)N2 (stereo not given) | – | – | -0.07 | IC50 [9]: 9200 nM |
| CSC1(C)C(=O)Nc2ccc(C3=NNC(=O)CC3C)cc21 (stereo not given) | 0.11 | – | – | – |
| COc1cc([S+](C)[O-])ccc1-c1nc2cccnc2[nH]1 (stereo not given) [SULMAZOLE] | – | – | – | IC50 [9]: 140000 nM |

| Structure (SMILES) | Delta pCa50 [1] | IC50 [2] [nM] | Delta pCa50 [3] | other results |
| --- | --- | --- | --- | --- |
| Cc1cc(C2=NNC(=O)SC2C)cc2c1NC(=O)C2(C)C (stereo not given) | – | – | 0.26 | IC50 [9]: 240 nM |
| CC1SC(=O)NN=C1c1ccc2c(c1)CC(C)(C)C(=O)N2 (stereo not given) | – | – | 0.33 | Change [4]: 26%; Change [7]: 24% |
| O=C1Cc2cc(C3=NNC(=O)SC3)ccc2N1 | 0.08 | – | – | – |
| CC1SC(=O)NN=C1c1ccc2c(c1)C1(CCCS1)C(=O)N2 (stereo not given) | – | 1400 | 0.37 | – |
| CC1C(=O)Nc2ccc(C3=NNC(=O)SC3)cc21 (stereo not given) | 0.15 | – | – | – |
| CC1(C)SC(=O)NN=C1c1ccc2c(c1)C(C)(C)C(=O)N2 | -0.02 | 66000 | – | – |
| CC1(C)C(=O)Nc2ccc(C3=NNC(=O)CC3)cc21 | – | – | – | Delta pCa50 [10]: -0.04 |
| Cc1cc2c(cc1C1=NNC(=O)SC1C)C(C)(C)C(=O)N2 (stereo not given) | – | 3300 | -0.06 | – |
| CC1SC(=O)NN=C1c1ccc2c(c1)C1(CCCC1)C(=O)N2 (stereo not given) | – | 1100 | 0.35 | – |
| CC1SC(=O)NN=C1c1ccc2c(c1)C1(SCCCS1)C(=O)N2 (stereo not given) | – | – | 0.76 | Delta pCa50 [11]: 0.65; Delta pCa50 [12]: 0.12; Delta pCa50 [13]: 0.48; IC50 [9]: 260 nM |
| CSC1(C)C(=O)Nc2ccc(C3=NNC(=O)SC3C)cc21 (stereo not given) | – | – | – | Delta pCa50 [10]: 0.33 |
| CC1SC(=O)NN=C1c1ccc2c(c1)C1(CCCCC1)C(=O)N2 (stereo not given) | – | 1300 | 0.39 | – |
| CSC1(C)C(=O)Nc2ccc(C3=NNC(=O)SC3)cc21 (stereo not given) | 0.39 | 1200 | – | – |
| CC1(C)C(=O)Nc2cc3[nH]c(-c4ccncc4)nc3cc21 [ADIBENDAN] | 0.16 | 520 | – | – |
| CC1SC(=O)NN=C1c1ccc2c(c1)C(C)(C)CC(=O)N2 (stereo not given) | – | – | 0.45 | Change [4]: 21%; Change [7]: 5% |
| O=C1CCc2cc(C3=NNC(=O)SC3)ccc2N1 | – | – | 0 | – |
